Here are results for one compound from ChEMBL document CHEMBL4400543, “Identification and Characterization of AES-135, a Hydroxamic Acid-Based HDAC Inhibitor That Prolongs Survival in an Orthotopic Mouse Model of Pancreatic Cancer” (J Med Chem, 2019).

Data set [1] has as its system Panc1005. The data set can be described thus: Cytotoxicity against human Panc 10.05 cells assessed as reduction in tumor spheroid area after 72 hrs by Alamar Blue assay. Format: functional, cell-based. To be noted: Panc1005, 72 h. Summed up:
(§1)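 3D spheroids of patient-derived PDAC cells (tomato red) alone or with CAF19 cells, plus CAF cultures. Imaging read-outs: area is the μ2 of objects above a tomato red intensity threshold; intensity is summed red or green pixel fluorescence after background removal. n = 3–5.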
On the technique in general: Alamar Blue is a resazurin reagent that responds to reducing activity.

The nature of data set [2]: Drug uptake in NSG mouse serum at 20 mg/kg, ip administered as single dose and measured at 8 hrs by HPLC-MS/MS analysis. It is filed as ADME, organism-based. The settings on record: read-out: Drug uptake. Summed up: (§2)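 NSG mice given a single 20 mg/kg IP dose in Cremophor EL/EtOH (1:1, 4% final volume)/sterile saline. Tail-vein blood at 0.5, 1, 2, 4, 8 and 24 h, n = 2. Drug quantified in serum/plasma. Half-life and clearance calculated assuming 100% bioavailability.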

Data set [3] can be described thus: Cmax in NSG mouse at 20 mg/kg, ip administered as single dose and measured at 0.5 hrs by HPLC-MS/MS analysis. It is filed as ADME, organism-based. The arrangement: dose 20 mg/kg, route intraperitoneal. To be noted: in vivo. Put shortly: as §2
Data set [4] is described as follows: Stability of the compound in DMSO at 10 mM after 16 hrs in presence of 100 fold excess reduced L-glutathione by 19F NMR analysis. Format: physicochemical. The settings on record: 10000 µM.
The target in the next data set is Histone deacetylase 3 (Homo sapiens, UniProt O15379). The data set is described as follows: Inhibition of recombinant human HDAC3 expressed in SF9 baculoviral system at 10 uM using FAM-labeled acetylated peptide as substrate by EMSA relative to control. Put shortly:
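Single-point screen at 10 μM compound, using full-length recombinant human enzyme expressed in Sf9 cells. Buffer was HEPES pH 7.5 with KCl, BSA and Triton X-100, and 1% DMSO. Final enzyme was 0.5 nM for HDAC3, 60 nM for HDAC6 and 5.0 nM for HDAC8, with 1 μM FAM-acetylated peptide. Percent inhibition was derived from the product sum ratio relative to DMSO-only (0%) and no-enzyme (100%) controls.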

A short description of data set [5]: Selectivity ratio of IC50 for human CAF19 cells to IC50 for human Panc 10.05 cells.
Data set [6] in a line: Half life in ICR/CD1 mouse hepatocytes at 1 uM up to 120 mins by LC-MS/MS analysis. Format: ADME, cell-based, Hepatocyte. The settings on record: 2 h.
In another data set the test system is Pa03C. The data set can be described thus: Cytotoxicity against human Pa03C monolayer cells assessed as reduction in tumor spheroid intensity after 72 hrs by Alamar Blue assay. It is filed as functional, cell-based. Summed up: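 Monolayer proliferation of STR-authenticated, mycoplasma-checked patient-derived PDAC lines and mouse KPC cells. Plated at 2000 cells/well, treated 72 h, read by alamarBlue. At least triplicate, n = 3–5.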

The target of data set [7] is Signal transducer and activator of transcription 3 (Homo sapiens) (UniProt P40763). The data set is described as follows: Inhibition of STAT3 phosphorylation at S727 residue in human BTSC 143EF cells at 1 to 10 uM after 24 hrs by Western blot method. Format: cell-based. Put shortly: (§3)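 BTSCs dissociated to single cells and treated with drug or DMSO. Lysed in RIPA buffer with protease inhibitors. 20 μg lysate run on SDS-PAGE and transferred to nitrocellulose. Blocked in 5% milk, primary antibody overnight at 4 °C, then HRP secondary for 1 h.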
On the technique in general: In western blotting, separated proteins are transferred to a membrane and probed.

For data set [8], the target named is T1, Protein deacetylase HDAC6 (Homo sapiens, UniProt Q9UBN7).
T1 sequence (Q9UBN7 whole entry): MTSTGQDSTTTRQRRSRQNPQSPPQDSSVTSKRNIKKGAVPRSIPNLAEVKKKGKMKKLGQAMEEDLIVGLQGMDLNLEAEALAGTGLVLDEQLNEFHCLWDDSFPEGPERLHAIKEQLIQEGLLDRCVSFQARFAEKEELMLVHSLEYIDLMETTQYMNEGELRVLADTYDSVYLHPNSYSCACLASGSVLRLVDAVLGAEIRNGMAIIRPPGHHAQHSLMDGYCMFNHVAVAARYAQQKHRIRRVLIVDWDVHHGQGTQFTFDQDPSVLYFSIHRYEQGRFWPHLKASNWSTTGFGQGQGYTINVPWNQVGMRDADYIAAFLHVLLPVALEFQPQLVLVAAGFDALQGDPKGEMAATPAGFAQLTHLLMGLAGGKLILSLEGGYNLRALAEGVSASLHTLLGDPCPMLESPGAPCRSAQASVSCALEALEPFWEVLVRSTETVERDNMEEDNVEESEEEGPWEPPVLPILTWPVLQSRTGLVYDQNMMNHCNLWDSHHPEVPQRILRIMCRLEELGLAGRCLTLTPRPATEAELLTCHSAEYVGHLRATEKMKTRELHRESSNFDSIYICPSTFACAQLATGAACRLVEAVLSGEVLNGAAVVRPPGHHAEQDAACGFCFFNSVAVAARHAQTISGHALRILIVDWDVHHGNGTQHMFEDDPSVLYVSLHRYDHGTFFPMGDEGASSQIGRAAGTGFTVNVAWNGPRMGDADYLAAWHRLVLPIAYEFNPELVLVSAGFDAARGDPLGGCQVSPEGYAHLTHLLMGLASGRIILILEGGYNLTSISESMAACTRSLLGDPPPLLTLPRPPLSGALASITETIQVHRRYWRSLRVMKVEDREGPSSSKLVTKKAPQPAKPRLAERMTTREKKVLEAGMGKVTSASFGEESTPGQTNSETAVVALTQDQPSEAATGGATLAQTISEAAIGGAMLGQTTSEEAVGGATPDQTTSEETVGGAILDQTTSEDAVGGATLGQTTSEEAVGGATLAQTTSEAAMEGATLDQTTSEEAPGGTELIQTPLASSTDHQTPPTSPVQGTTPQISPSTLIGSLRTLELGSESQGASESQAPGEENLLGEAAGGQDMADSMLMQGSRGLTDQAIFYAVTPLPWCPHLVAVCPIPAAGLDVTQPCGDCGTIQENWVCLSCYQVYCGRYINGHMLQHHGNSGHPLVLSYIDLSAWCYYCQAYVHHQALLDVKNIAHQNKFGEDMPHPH
The data set can be described thus: Inhibition of recombinant human HDAC6 expressed in SF9 baculoviral system using FAM-labeled acetylated peptide as substrate by EMSA. Summed up: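 Full-length recombinant human enzyme from an Sf9 baculovirus system, in 100 mM HEPES pH 7.5 with 25 mM KCl, 0.1% BSA, 0.01% Triton X-100 and 1% DMSO. Final enzyme was 0.5 nM for HDAC3, 60 nM for HDAC6 and 5.0 nM for HDAC8. FAM-acetylated peptide was 1 μM. The read-out was product/(substrate+product) by microfluidic mobility shift, with inhibition set against DMSO and no-enzyme controls (quadruplicate). Compounds were tested at 12 threefold-spaced concentrations, and IC50 came from a four-parameter sigmoid fit.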

Data set [9] has as its target Signal transducer and activator of transcription 3 (Homo sapiens) (UniProt P40763). The data set is described as follows: Inhibition of STAT3 phosphorylation at Y705 residue in human BTSC 100EF cells at 1 to 10 uM after 24 hrs by Western blot method. It is filed as cell-based. Put shortly: as §3
For data set [10], the system named is Panc1005. The data set is described as follows: Cytotoxicity against human Panc 10.05 cells assessed as reduction in tumor spheroid intensity after 72 hrs in presence of human CAF19 cells by Alamar Blue assay. To be noted: Panc1005, 72 h. It is filed as functional, cell-based. Summed up:
as §1

Active and inactive are the calls of the source.

The IC50 is the concentration that inhibits the measured activity by half. The term Cmax denotes the maximum level reached in the sampled fluid or tissue. As a reminder, the inhibition is the share of the control response that was lost under treatment.

Chain of Signal transducer and activator of transcription 3 (Homo sapiens) (P40763 whole entry): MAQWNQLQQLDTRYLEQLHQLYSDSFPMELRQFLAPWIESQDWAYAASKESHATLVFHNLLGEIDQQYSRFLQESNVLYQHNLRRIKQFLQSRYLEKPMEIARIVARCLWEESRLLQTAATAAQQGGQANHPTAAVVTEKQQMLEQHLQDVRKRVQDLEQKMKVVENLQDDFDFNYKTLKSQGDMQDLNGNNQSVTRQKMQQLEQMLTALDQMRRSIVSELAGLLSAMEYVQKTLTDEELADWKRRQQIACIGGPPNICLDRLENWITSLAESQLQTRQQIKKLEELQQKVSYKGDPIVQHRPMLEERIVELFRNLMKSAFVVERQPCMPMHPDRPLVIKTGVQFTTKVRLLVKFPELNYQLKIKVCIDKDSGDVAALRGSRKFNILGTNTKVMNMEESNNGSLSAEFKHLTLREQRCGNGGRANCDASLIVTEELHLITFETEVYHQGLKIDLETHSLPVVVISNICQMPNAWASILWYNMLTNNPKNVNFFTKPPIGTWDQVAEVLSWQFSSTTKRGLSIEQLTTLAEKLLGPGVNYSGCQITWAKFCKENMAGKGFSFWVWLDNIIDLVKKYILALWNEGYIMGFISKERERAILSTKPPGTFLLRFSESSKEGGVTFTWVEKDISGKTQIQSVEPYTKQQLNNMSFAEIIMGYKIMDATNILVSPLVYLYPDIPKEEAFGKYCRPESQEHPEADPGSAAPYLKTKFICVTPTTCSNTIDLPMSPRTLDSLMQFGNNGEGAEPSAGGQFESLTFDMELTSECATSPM
Chain of Histone deacetylase 3 (O15379 whole entry): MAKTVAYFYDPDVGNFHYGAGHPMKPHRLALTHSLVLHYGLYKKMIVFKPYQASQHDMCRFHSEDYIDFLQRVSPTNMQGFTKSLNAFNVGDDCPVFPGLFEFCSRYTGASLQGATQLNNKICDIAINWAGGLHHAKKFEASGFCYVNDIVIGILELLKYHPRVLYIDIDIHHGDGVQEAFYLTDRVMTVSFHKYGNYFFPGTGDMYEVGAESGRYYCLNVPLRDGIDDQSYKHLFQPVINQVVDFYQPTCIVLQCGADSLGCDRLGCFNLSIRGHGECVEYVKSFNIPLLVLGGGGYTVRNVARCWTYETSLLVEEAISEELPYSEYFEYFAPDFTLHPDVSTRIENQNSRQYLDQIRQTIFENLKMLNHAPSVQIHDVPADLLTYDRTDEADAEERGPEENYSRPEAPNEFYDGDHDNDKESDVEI

On to `CC(C)(C)c1ccc(CN(C(=O)CN(Cc2c(F)c(F)c(F)c(F)c2F)S(=O)(=O)c2ccc(F)cc2)c2ccc(C(=O)NO)cc2)cc1`, for which the IC50 in the data set with Panc1005 [1] turned out to be 970 nM; in the data set with Pa03C, 3.4 µM; in [8], 190 nM; in the data set on Panc1005 [10], 500 nM. Further, the concentration at 8 h in data set [2] was 6390 ng/mL. For the same compound, the highest level in data set [3] (Cmax) was 10.7 µM. In addition, the Stability entry in data set [4] is listed as “Stable”. Besides, on Histone deacetylase 3, the inhibition is 98%. In addition, the “Ratio IC50” value in data set [5] is reported as 5 - 6. For the same compound, the t1/2 in data set [6] is 38.5 min. The inhibition entry in data set [7] and in data set [9] was “inactive” each time.
